Most compounds without a hit are left out; they make up all but 3.1% or so of the library.
HSF1 inhib – HSF1 inhibitors in luciferase reporter cells, primary screen, cell-based, NIH3T3, luminescence; NIH3T3-HGL HSE-luciferase, MG132-induced, luminescence 8 h; stronger effect = lower value; AID 2098, 2009; activity change, negative = inhibition, % at 7.5 µM (by protocol); 300,000 tested, 0.77% active;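 active means more than half of replicate wells show activity change below -50%, luminescence cut by over half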;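 further: luciferase reports HSF-1 transcriptional activity via heat shock element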
HSF1 activator – HSF-1 activators, primary screen, NIH3T3-HGL cells, MG132 stress, luminescence, single point | NIH3T3-HGL HSF-1 luciferase reporter, 8 h; 100% = twice DMSO control signal | activation, % at 9 µM | 300,000 tested, 1.7% active | AID 504408, 2011;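 active means mean replicate activation of at least 50% with a set share of replicates each reaching 50%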
Tb hexokinase – Trypanosoma brucei hexokinase 1 inhibitors, primary screen, biochemical, G6PDH-coupled NADH absorbance, MLSCN library. hexokinase 1 [Trypanosoma brucei]. recombinant TbHK1, G6PDH-coupled NADH A340. inhibition, % at 10 µM. 220,000 tested, 0.11% active;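 active means inhibition of 50% or more in the single-dose primary screen; inactive means inhibition below 50%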
Hsp70 act – Hsp70 transcriptional activators, primary screen, cell-based, HeLa, Hsp70 promoter luciferase, luminescence, 10 µM; HeLa Hsp70 promoter luciferase reporter; scaled: vehicle 0, proteasome-inhibitor control 100%; activation, % at 10 µM; 200,000 tested, 0.04% active;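 active means activation above the mean across all tested compounds plus 3 SD, cutoff set per campaign, cut at about 5.5% in these data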
HSP90 refold inh – HSP90 inhibitors, primary screen, cell lysate, luminescence; Rabbit reticulocyte lysate, luciferase refolding luminescence, 3 h; AID 1789, 2009; 290,000 tested, 0.91% active; inhibition, % at 5.6 µM; Heat shock protein HSP 90 (rabbit reticulocyte lysate; luciferase refolding);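 active means inhibition above the screen-wide mean plus 3 SD, computed separately per campaign, cut at about 16% in these data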;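 further: inhibitors lower the luminescence because luciferase stays unfolded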
HKDC1 inh – HKDC1 hexokinase inhibitors, primary screen, biochemical, fluorescence, uHTS; 340,000 tested, 0.16% active; Q2TB90; recombinant HKDC1, G6PDH/diaphorase resazurin coupled fluorescence; inhibition, % at 20 µM; AID 493160, 2011;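 active means inhibition above about 35% when tested at 20 µM, limit read from the data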
Target sequence (Q2TB90 whole entry, looked up): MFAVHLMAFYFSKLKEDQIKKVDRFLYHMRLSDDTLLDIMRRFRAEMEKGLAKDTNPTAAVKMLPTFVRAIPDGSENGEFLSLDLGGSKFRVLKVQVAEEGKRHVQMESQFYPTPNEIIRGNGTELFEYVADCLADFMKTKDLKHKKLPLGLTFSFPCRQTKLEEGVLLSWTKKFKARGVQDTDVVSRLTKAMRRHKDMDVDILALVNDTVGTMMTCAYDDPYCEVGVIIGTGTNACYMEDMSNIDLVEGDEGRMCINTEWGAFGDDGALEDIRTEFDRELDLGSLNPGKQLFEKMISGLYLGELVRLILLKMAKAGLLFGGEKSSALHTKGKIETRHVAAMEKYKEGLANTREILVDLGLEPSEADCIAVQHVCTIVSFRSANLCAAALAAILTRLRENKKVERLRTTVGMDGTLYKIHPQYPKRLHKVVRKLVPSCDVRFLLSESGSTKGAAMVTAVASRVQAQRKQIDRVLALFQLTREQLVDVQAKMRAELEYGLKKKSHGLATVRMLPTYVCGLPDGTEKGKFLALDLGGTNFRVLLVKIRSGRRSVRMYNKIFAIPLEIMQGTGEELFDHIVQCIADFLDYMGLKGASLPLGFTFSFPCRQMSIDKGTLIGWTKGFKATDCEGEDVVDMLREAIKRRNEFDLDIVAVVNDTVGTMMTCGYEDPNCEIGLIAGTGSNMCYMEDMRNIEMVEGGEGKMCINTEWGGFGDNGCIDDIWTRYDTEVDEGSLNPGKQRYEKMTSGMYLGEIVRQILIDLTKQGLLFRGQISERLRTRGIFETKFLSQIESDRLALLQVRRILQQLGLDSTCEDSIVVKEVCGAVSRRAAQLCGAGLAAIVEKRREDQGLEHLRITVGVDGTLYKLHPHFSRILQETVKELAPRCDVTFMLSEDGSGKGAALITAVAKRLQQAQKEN
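Test system: recombinant HKDC1 (HK5) hexokinase enzyme, produced in-house / Doses: 20 µM test compound, 1% DMSO / Timing: 90 min, room temperature / Detection: G6PDH/diaphorase-coupled fluorescence, 1 mM NADP, 100 µM resazurin, 525/613 nm / Control set: DMSO wells with and without enzyme mix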
HKDC1 act conf – HKDC1 hexokinase activators, confirmation, biochemical, single concentration | shares compounds with HKDC1 inh | AID 504708, 2011 | inhibition, % at 20 µM | 740 tested, 14% active | recombinant HKDC1, G6PDH/diaphorase resazurin fluorescence; stronger effect = lower value;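 active means inhibition at or below a set negative limit, negative inhibition meaning the enzyme was activated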
Large screens that a line does not name were inactive (follow-up assays come after a bar, where shown).

Cc1cnc(NC(=O)c2ccc3c(c2)OCCO3)s1	none (no result: HSF1 inhib, HSF1 activator, Tb hexokinase, Hsp70 act, HSP90 refold inh)
Cc1ccc2oc(C(=O)N3CCC(N4CCSCC4)CC3)c(C)c2c1	HKDC1 inh 35 (no result: Tb hexokinase, Hsp70 act) | HKDC1 act conf inactive
CCc1cc(C(=O)OC)c(NC(=O)CSc2nccn2C)s1	none (no result: Tb hexokinase, Hsp70 act)
COc1cccc2cc(C(=O)Nc3ccc(F)cc3)c(=Nc3ccc(C(=O)O)cc3)oc12	HKDC1 inh 77 | HKDC1 act conf inactive
COc1ccc(OCCOc2ccc(/C=C3\C(=N)N4N=C(C)SC4=NC3=O)cc2)cc1	none (no result: HSF1 inhib, HSF1 activator, Tb hexokinase, Hsp70 act, HSP90 refold inh)
COc1ccccc1/C=C\C(=O)NCC(=O)N/N=C/c1ccc(O)cc1O	none (no result: Hsp70 act) | HKDC1 act conf inactive
COc1ccc(C2=CC3=C(Br)C(=O)C(C)(OC(=O)c4ccco4)C(=O)C3=CO2)cc1 (configuration not stated)	HKDC1 inh 42 (no result: Hsp70 act, HSP90 refold inh) | HKDC1 act conf inactive
O=C(CNC(=O)c1cccs1)N/N=C/c1ccc(O)cc1O	none | HKDC1 act conf inactive
COCC(=O)OC1CCn2c1nc1c2C(=O)C(C)=C(NC(C)=O)C1=O (configuration not stated)	HKDC1 inh 68 (no result: HSF1 inhib, HSF1 activator, Tb hexokinase, Hsp70 act, HSP90 refold inh) | HKDC1 act conf inactive
CCCCCCCCCCCCCC(=O)NO	none (no result: HSF1 inhib, HSF1 activator, Tb hexokinase, Hsp70 act, HSP90 refold inh)
O=C(O)c1cccc(-n2cccc2/C=C2/NC(=O)N(c3ccc(Cl)cc3)C2=O)c1	HKDC1 inh 61 (no result: HSF1 inhib, HSF1 activator) | HKDC1 act conf inactive
CCc1ccc(N(C(=O)c2snc(C(N)=O)c2N)C(C(=O)NC2CCCC2)c2ccco2)cc1 (configuration not stated)	none (no result: Tb hexokinase, Hsp70 act)
O=C(c1ccccc1)c1n[nH]c(-c2ccccc2)cc1=O	none | HKDC1 act conf inactive
CC(=O)n1cc(N(C(=O)CCl)c2ccc([N+](=O)[O-])cc2)c2ccccc21	HSF1 activator 75, HKDC1 inh 48 (no result: Hsp70 act) | HKDC1 act conf inactive
O=C(CN1CCCc2ccccc21)N/N=C/c1ccc(O)cc1O	none | HKDC1 act conf inactive
O=C(c1c[nH]c(C(=O)C(Cl)(Cl)Cl)c1)c1c(F)cccc1F	HKDC1 inh 38 (no result: Tb hexokinase, Hsp70 act) | HKDC1 act conf inactive
O=C(Nc1ccc2nc(-c3ccco3)c(-c3ccco3)nc2c1)N1CCN(c2ccccn2)CC1	HKDC1 inh 57 | HKDC1 act conf inactive
O=C(CCc1ccccc1)NCC(=O)N/N=C/c1ccc(O)cc1O	none (no result: Hsp70 act) | HKDC1 act conf inactive
O=C(N/N=C/c1c[nH]c2ccccc12)c1cccc(Cl)c1	none (no result: Tb hexokinase, Hsp70 act)
O=C(Cn1c(NCCCO)nc2ccccc21)c1ccc(F)cc1	none (no result: Tb hexokinase, Hsp70 act)
CC(=O)n1cc(N(C(=O)CCl)c2ccccc2)c2ccccc21	none (no result: Hsp70 act) | HKDC1 act conf inactive
COc1ccccc1-c1cc(C(F)(F)F)nc(S(=O)(=O)CCCC(=O)Nc2cc(C)on2)n1	none
COc1cccc(N2CCN(CC(=O)Nc3ccc(S(=O)(=O)N4CCCCCC4)cc3)CC2)c1	none (no result: HSF1 inhib, HSF1 activator, Tb hexokinase, Hsp70 act, HSP90 refold inh)
O=C(Nc1ccc(N2CCOCC2)cc1)c1ccc2nc(-c3ccco3)c(-c3ccco3)nc2c1	none
O=C(c1c[nH]c(C(=O)C(Cl)(Cl)Cl)c1)c1ccccc1F	HKDC1 inh 37 (no result: Tb hexokinase, Hsp70 act) | HKDC1 act conf inactive
COc1ccc(-c2nc3c(c(=O)n(C)c(=O)n3C)n2CC2CC(c3ccccc3)=NO2)cc1OC (configuration not stated)	none | HKDC1 act conf -33
COc1ccccc1NC(=O)Nc1nc(CC(=O)N2CCN(c3ccccc3F)CC2)cs1	none (no result: Tb hexokinase, Hsp70 act, HSP90 refold inh)
COc1ccc(C2=CC3=C(Br)C(=O)C(C)(OC(=O)c4cccs4)C(=O)C3=CO2)cc1 (configuration not stated)	HKDC1 inh 50 (no result: Tb hexokinase, Hsp70 act, HSP90 refold inh) | HKDC1 act conf inactive
O=C(Cc1ccc(NC(=O)C2CCCN(C(=O)CCc3ccccc3)C2)cc1)Nc1cccc(C(=O)N2CCCC2)c1 (configuration not stated)	none (no result: HSF1 inhib, HSF1 activator, Tb hexokinase, Hsp70 act, HSP90 refold inh)
CSCCC(NC(=O)c1ccc(Cl)cc1Cl)C(=O)NNC(=O)c1ccncc1 (configuration not stated)	none (no result: HSF1 inhib, HSF1 activator, Tb hexokinase, Hsp70 act, HSP90 refold inh)

Bioassay records deposited in PubChem by several laboratories.
